Data reported in ChEMBL document CHEMBL1128667 (J Med Chem, 1995).

Tests used:
[1] = target: Delta-type opioid receptor (Rattus norvegicus, UniProt P33533); experiment: Ability to inhibit [3H]DADLE binding to rat brain delta receptor
Summary of the method: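 [3H]DADLE (1.7-2.5 nM) on rat brain membranes, 3-4 h at 25 °C in 10 mM Tris-HCl pH 7.4 with 100 mM choline chloride, 3 mM MnCl2, 100 nM DAMGO blocking μ sites, and protease inhibitors. Nonspecific with 20 μM levallorphan. 8–10 concentrations, run twice; dilutions in Tris/1 mg/mL BSA. IC50 and slope factor from curve fitting.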

Mu-type opioid receptor = Mu-type opioid receptor (Rattus norvegicus, UniProt P33535); experiment: Ability to inhibit [3H]DAMGO binding to rat brain Opioid receptor mu 1
Summary of the method: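 Rat brain membranes labelled with [3H]DAMGO (1-3 nM), 4 h at 25 °C in 50 mM Tris-HCl pH 7.4 with protease inhibitor cocktail. Nonspecific with 20 μM levallorphan. 8–10 concentrations, run twice; dilutions in Tris with 1 mg/mL BSA, 1 mM stocks in Tris containing 10% DMSO/5% Emulphor. IC50 and slope factor from curve fitting.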

Sigma 2 receptor [2] = experiment: Ability to inhibit [3H](+)-DTG binding to rat liver Sigma receptor type 2 in presence of dextrallorphan
Summary of the method: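 Rat liver membranes (male Sprague–Dawley, 150–200 g; Tris/sucrose homogenisation, differential centrifugation, 25 °C preincubation). 160 μg protein with 5 nM [3H]DTG plus 1 μM dextrallorphan to mask σ1, 50 mM Tris-HCl pH 8.0, 120 min at 25 °C. Nonspecific with 10 μM haloperidol. Filtration. 12 concentrations (0.05–10 000 or 0.5–100 000 nM); Ki via Cheng–Prusoff with Scatchard Kd; 2–3 experiments in duplicate, ±SEM.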

Sigma 2 receptor [3] = experiment: Ratio of binding affinity towards guinea-pig brain […] receptor to rat liver sigma-2 receptor
[4] = target: Kappa-type opioid receptor (Cavia porcellus, UniProt P41144); experiment: Ability to inhibit [3H]U-69593 binding to guinea pig Opioid receptor kappa 1
Summary of the method: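 Guinea pig brain membranes depleted of μ and δ sites by BIT/FIT pretreatment, labelled with [3H]U69,593 (1.2-2.3 nM), 4-6 h at 25 °C in 50 mM Tris-HCl pH 7.4 with protease inhibitors and 1 μg/mL captopril. Nonspecific with 1 μM U69,593. 8–10 concentrations, run twice; IC50 and slope factor from curve fitting.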

[5] = Ability to inhibit [3H](+)-pentazocine binding to guinea pig brain Sigma receptor type 1

Kappa-type opioid receptor, sequence (P41144 whole entry): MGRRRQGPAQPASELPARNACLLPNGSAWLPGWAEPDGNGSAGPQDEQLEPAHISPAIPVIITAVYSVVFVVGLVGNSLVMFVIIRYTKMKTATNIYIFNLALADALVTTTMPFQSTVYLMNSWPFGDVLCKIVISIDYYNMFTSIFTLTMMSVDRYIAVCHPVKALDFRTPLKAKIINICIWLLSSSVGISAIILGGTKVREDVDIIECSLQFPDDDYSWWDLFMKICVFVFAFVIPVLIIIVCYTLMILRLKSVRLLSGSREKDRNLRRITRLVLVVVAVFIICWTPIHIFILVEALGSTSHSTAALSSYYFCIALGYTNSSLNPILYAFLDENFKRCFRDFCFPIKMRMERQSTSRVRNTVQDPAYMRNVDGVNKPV
Delta-type opioid receptor, sequence (P33533 whole entry): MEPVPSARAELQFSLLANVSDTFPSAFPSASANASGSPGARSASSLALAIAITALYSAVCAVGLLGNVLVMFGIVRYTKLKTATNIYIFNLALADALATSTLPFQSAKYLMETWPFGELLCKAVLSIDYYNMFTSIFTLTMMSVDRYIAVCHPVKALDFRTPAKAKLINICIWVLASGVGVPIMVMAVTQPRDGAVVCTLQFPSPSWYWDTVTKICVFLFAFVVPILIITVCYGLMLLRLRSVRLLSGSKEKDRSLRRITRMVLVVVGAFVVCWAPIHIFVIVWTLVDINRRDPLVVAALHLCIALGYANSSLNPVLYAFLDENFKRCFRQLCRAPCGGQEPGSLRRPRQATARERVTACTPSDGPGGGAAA
Mu-type opioid receptor, sequence (P33535 whole entry): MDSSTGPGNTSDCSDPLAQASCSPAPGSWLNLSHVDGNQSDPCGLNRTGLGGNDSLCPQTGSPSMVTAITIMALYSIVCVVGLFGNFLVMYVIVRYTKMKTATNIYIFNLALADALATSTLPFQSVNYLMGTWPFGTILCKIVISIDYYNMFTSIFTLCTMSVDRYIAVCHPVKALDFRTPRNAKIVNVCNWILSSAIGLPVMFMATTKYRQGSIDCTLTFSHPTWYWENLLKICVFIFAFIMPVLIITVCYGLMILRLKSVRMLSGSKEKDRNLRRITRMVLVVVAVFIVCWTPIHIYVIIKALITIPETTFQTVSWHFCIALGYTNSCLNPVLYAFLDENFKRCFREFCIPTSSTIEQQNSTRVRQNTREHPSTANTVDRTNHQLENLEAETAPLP

CN1CCC2(c3cccc(O)c3)CC(=O)/C(=C/c3ccc(Cl)cc3)C1C2 (stereo in doubt; 5) [listing 1 of 2 here]
Ki [1]: > 1 µM
Ki (Mu-type opioid receptor): 0.0216 µM
Ki (Sigma 2 receptor [2]): 0.0095 µM

COc1cccc(/C=C2/C(=O)CC3(c4cccc(O)c4)CCN(C)C2C3)c1 (single isomer, unassigned; (-)) [listing 1 of 2 here]
Ratio (Sigma 2 receptor [3]): 0.12

CN1CCC2(c3cccc(O)c3)CC(=O)/C(=C/c3ccc(Cl)cc3)C1C2 (single isomer, unassigned; (-)) [listing 1 of 2 here]
Ki [1]: > 0.5 µM
Ki (Mu-type opioid receptor): 0.0482 µM
Ki [4]: > 0.5 µM
Ki (Sigma 2 receptor [2]): 0.0265 µM

CN1CCC2(c3cccc(O)c3)CC(=O)/C(=C/c3ccccc3)C1C2 (single isomer, unassigned; (+)) [listing 1 of 2 here]
Ratio (Sigma 2 receptor [3]): 79

COc1cccc(C23CCN(C)C(C2)/C(=C\c2ccccc2)C(=O)C3)c1 (stereo in doubt; 10) [listing 1 of 2 here]
Ki [1]: > 0.5 µM
Ki (Mu-type opioid receptor): > 0.25 µM
Ki [4]: > 1 µM
Ki (Sigma 2 receptor [2]): 0.0817 µM
Ki [5]: 0.138 µM

COc1cccc(/C=C2/C(=O)CC3(c4cccc(O)c4)CCN(C)C2C3)c1 (stereo in doubt; 6) [listing 1 of 2 here]
Ki [1]: > 0.4 µM
Ki (Mu-type opioid receptor): 0.0118 µM
Ki [4]: > 0.5 µM
Ki (Sigma 2 receptor [2]): 0.0443 µM

CN1CCC2(c3cccc(O)c3)CC(=O)/C(=C/c3ccc(Cl)cc3)C1C2 (stereo in doubt; (+)-5) [listing 1 of 2 here]
Ki [1]: 0.336 µM
Ki (Mu-type opioid receptor): 0.0064 µM
Ki (Sigma 2 receptor [2]): 0.0064 µM

COc1cccc(/C=C2/C(=O)CC3(c4cccc(O)c4)CCN(C)C2C3)c1 (single isomer, unassigned; (-)) [listing 2 of 2 here]
Ki [1]: > 0.4 µM
Ki (Mu-type opioid receptor): 0.0314 µM
Ki (Sigma 2 receptor [2]): 0.0463 µM

COc1cccc(/C=C2/C(=O)CC3(c4cccc(O)c4)CCN(C)C2C3)c1 (single isomer, unassigned; (+)) [listing 1 of 2 here]
Ratio (Sigma 2 receptor [3]): 157

COc1ccc(/C=C2/C(=O)CC3(c4cccc(O)c4)CCN(C)C2C3)cc1 (single isomer, unassigned; (+)) [listing 1 of 2 here]
Ratio (Sigma 2 receptor [3]): 88

CN1CCC2(c3cccc(O)c3)CC(=O)/C(=C/C3CC3)C1C2 (stereo not drawn)
Ki [1]: > 1 µM
Ki (Mu-type opioid receptor): 0.0112 µM
Ki [4]: > 0.5 µM
Ki (Sigma 2 receptor [2]): 0.356 µM
Ratio (Sigma 2 receptor [3]): 0.18

CN1CCC2(c3cccc(O)c3)CC(=O)/C(=C/c3cccc(Cl)c3)C1C2 (stereo in doubt; 7) [listing 1 of 2 here]
Ratio (Sigma 2 receptor [3]): 1.5

COc1ccc(/C=C2/C(=O)CC3(c4cccc(O)c4)CCN(C)C2C3)cc1 (stereo in doubt; 4) [listing 1 of 2 here]
Ki [1]: 0.0071 µM
Ki (Mu-type opioid receptor): 0.0041 µM
Ki (Sigma 2 receptor [2]): 0.035 µM

COc1cccc(C23CCN(C)C(C2)/C(=C\c2ccccc2)C(=O)C3)c1 (single isomer, unassigned; (+)) [listing 1 of 2 here]
Ki [4]: > 0.5 µM
Ki (Sigma 2 receptor [2]): 0.052 µM

CN1CCC2(c3cccc(O)c3)CC(=O)/C(=C/c3ccc(Cl)cc3)C1C2 (single isomer, unassigned; (-)) [listing 2 of 2 here]
Ratio (Sigma 2 receptor [3]): 0.69

CN1CCC2(c3cccc(O)c3)CC(=O)/C(=C/c3cccc(Cl)c3)C1C2 (stereo in doubt; (+)-7) [listing 1 of 2 here]
Ki [1]: 0.217 µM
Ki (Mu-type opioid receptor): 0.0118 µM
Ki [4]: > 0.5 µM
Ki (Sigma 2 receptor [2]): 0.0224 µM

CN1CCC2(c3cccc(O)c3)CC(=O)/C(=C/c3ccc(Cl)cc3)C1C2 (stereo in doubt; (+)-5) [listing 2 of 2 here]
Ratio (Sigma 2 receptor [3]): 119

CN1CCC2(c3cccc(O)c3)CC(=O)/C(=C/c3ccc4ccccc4c3)C1C2 (stereo not drawn)
Ki [1]: 0.142 µM
Ki (Mu-type opioid receptor): 0.0022 µM
Ki [4]: > 0.5 µM
Ki (Sigma 2 receptor [2]): 0.0802 µM
Ratio (Sigma 2 receptor [3]): 0.21

COc1cccc(/C=C2/C(=O)CC3(c4cccc(O)c4)CCN(C)C2C3)c1 (stereo in doubt; 6) [listing 2 of 2 here]
Ratio (Sigma 2 receptor [3]): 0.18

CN1CCC2(c3cccc(O)c3)CC(=O)/C(=C/c3cccc(Cl)c3)C1C2 (stereo in doubt; (-)-7) [listing 1 of 2 here]
Ki [1]: 0.386 µM
Ki (Mu-type opioid receptor): 0.0476 µM
Ki [4]: > 0.5 µM
Ki (Sigma 2 receptor [2]): 0.123 µM

CN1CCC2(c3cccc(O)c3)CC(=O)/C(=C/c3ccc(I)cc3)C1C2 (single isomer, unassigned; (+))
Ki [1]: 0.321 µM
Ki (Mu-type opioid receptor): 0.0267 µM
Ki [4]: > 1 µM
Ki (Sigma 2 receptor [2]): 0.0526 µM
Ratio (Sigma 2 receptor [3]): 32

CN1CCC2(c3cccc(O)c3)CC(=O)/C(=C/c3cccc(I)c3)C1C2 (stereo not drawn)
Ki [1]: 0.141 µM
Ki (Mu-type opioid receptor): 0.0091 µM
Ki [4]: > 0.5 µM
Ki (Sigma 2 receptor [2]): 0.024 µM
Ratio (Sigma 2 receptor [3]): 68

CN1CCC2(c3cccc(O)c3)CC(=O)/C(=C/c3ccccc3)C1C2 (stereo in doubt; 2) [listing 1 of 2 here]
Ki (Sigma 2 receptor [2]): 0.037 µM
Ki [5]: 0.0233 µM

COc1ccc(/C=C2/C(=O)CC3(c4cccc(O)c4)CCN(C)C2C3)cc1 (single isomer, unassigned; (-)) [listing 1 of 2 here]
Ratio (Sigma 2 receptor [3]): 0.1

CN1CCC2(c3cccc(O)c3)CC(=O)CC1C2 (stereo in doubt; (-)-1)
Ki (Sigma 2 receptor [2]): 0.025 µM

CN1CCC2(c3cccc(O)c3)CC(=O)/C(=C/c3ccc(Cl)cc3)C1C2 (stereo in doubt; 5) [listing 2 of 2 here]
Ratio (Sigma 2 receptor [3]): 4

CN1CCC2(c3cccc(O)c3)CC(=O)/C(=C/c3ccccc3)C1C2 (stereo in doubt; (-)-2) [listing 1 of 2 here]
Ki [1]: 1.99 µM
Ki (Mu-type opioid receptor): 0.392 µM
Ki [4]: 0.889 µM
Ki (Sigma 2 receptor [2]): 0.154 µM

COc1cccc(/C=C2/C(=O)CC3(c4cccc(O)c4)CCN(C)C2C3)c1 (single isomer, unassigned; (+)) [listing 2 of 2 here]
Ki [1]: 0.175 µM
Ki (Mu-type opioid receptor): 0.0126 µM
Ki (Sigma 2 receptor [2]): 0.0382 µM

COc1ccc(/C=C2/C(=O)CC3(c4cccc(O)c4)CCN(C)C2C3)cc1 (stereo in doubt; 4) [listing 2 of 2 here]
Ratio (Sigma 2 receptor [3]): 0.53

CN1CCC2(c3cccc(O)c3)CC(=O)/C(=C/c3cccc(Cl)c3)C1C2 (stereo in doubt; 7) [listing 2 of 2 here]
Ki [1]: 0.222 µM
Ki (Mu-type opioid receptor): 0.0232 µM
Ki [4]: 0.246 µM
Ki (Sigma 2 receptor [2]): 0.0345 µM

CN1CCC2(c3cccc(O)c3)CC(=O)/C(=C/c3cccc(Cl)c3)C1C2 (stereo in doubt; (+)-7) [listing 2 of 2 here]
Ratio (Sigma 2 receptor [3]): 138

CN1CCC2(c3cccc(O)c3)CC(=O)CC1C2 (single isomer, unassigned; (+))
Ki [1]: 0.505 µM
Ki (Mu-type opioid receptor): 0.0355 µM
Ki [4]: 2.54 µM

CN1CCC2(c3cccc(O)c3)CC(=O)/C(=C/c3ccc(Cl)c(Cl)c3)C1C2 (single isomer, unassigned; (-))
Ki [1]: > 0.5 µM
Ki (Mu-type opioid receptor): 0.0451 µM
Ki (Sigma 2 receptor [2]): 0.0355 µM

CN1CCC2(c3cccc(O)c3)CC(=O)/C(=C/c3ccc(Cl)c(Cl)c3)C1C2 (single isomer, unassigned; (+))
Ki [1]: 0.271 µM
Ki (Mu-type opioid receptor): 0.0045 µM
Ki (Sigma 2 receptor [2]): 0.0134 µM

CN1CCC2(c3cccc(O)c3)CC(=O)/C(=C/c3ccccc3)C1C2 (stereo in doubt; (-)-2) [listing 2 of 2 here]
Ratio (Sigma 2 receptor [3]): 0.06

COc1cccc(C23CCN(C)C(C2)/C(=C\c2ccccc2)C(=O)C3)c1 (stereo in doubt; 10) [listing 2 of 2 here]
Ratio (Sigma 2 receptor [3]): 1.7

COc1ccc(/C=C2/C(=O)CC3(c4cccc(O)c4)CCN(C)C2C3)cc1 (single isomer, unassigned; (+)) [listing 2 of 2 here]
Ki [1]: 0.127 µM
Ki (Mu-type opioid receptor): 0.0039 µM
Ki [4]: > 0.5 µM
Ki (Sigma 2 receptor [2]): 0.0216 µM

COc1cccc(C23CCN(C)C(C2)/C(=C\c2ccccc2)C(=O)C3)c1 (single isomer, unassigned; (+)) [listing 2 of 2 here]
Ratio (Sigma 2 receptor [3]): 2.8

CN1CCC2(c3cccc(O)c3)CC(=O)/C(=C/c3ccccc3)C1C2 (stereo in doubt; 2) [listing 2 of 2 here]
Ratio (Sigma 2 receptor [3]): 0.63

COc1ccc(/C=C2/C(=O)CC3(c4cccc(O)c4)CCN(C)C2C3)cc1 (single isomer, unassigned; (-)) [listing 2 of 2 here]
Ki [1]: > 0.5 µM
Ki (Mu-type opioid receptor): 0.027 µM
Ki (Sigma 2 receptor [2]): 0.0813 µM

CN1CCC2(c3cccc(O)c3)CC(=O)/C(=C/c3ccc(Cl)c(Cl)c3)C1C2 (stereo in doubt; 3)
Ki (Sigma 2 receptor [2]): 0.0718 µM
Ki [5]: 0.0653 µM

CN1CCC2(c3cccc(O)c3)CC(=O)/C(=C/c3cccc(Cl)c3)C1C2 (stereo in doubt; (-)-7) [listing 2 of 2 here]
Ratio (Sigma 2 receptor [3]): 0.25

CN1CCC2(c3cccc(O)c3)CC(=O)/C(=C/c3ccccc3)C1C2 (single isomer, unassigned; (+)) [listing 2 of 2 here]
Ki [1]: 0.735 µM
Ki (Mu-type opioid receptor): 0.0376 µM
Ki [4]: 1.09 µM
Ki (Sigma 2 receptor [2]): 0.0165 µM
